Screening results (PubChem BioAssay)
Most compounds without a hit are left out; they make up all but 3.6% or so of the library.
PolyA inh = polyadenylation inhibitors in yeast reporter cells, primary screen, luminescence, S. cerevisiae; AID 1875, 2009; activity score, % at 12 µM; S. cerevisiae SKY197-pL101 polyadenylation reporter, beta-gal luminescence; efflux-impaired pdr1/pdr3 knockout yeast; score 100 = 6 SD above DMSO; hit rate 0.02% among 300,000;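 active means lowest replicate activity score at least 50, where 100 means six control SD above control mean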;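 further: yeast exposed to compound for 9 h at 30 °C; higher score means more reporter readthrough which indicates perturbed polyadenylation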
AHR activator = AHR activators, primary screen, cell-based, luminescence, luciferase reporter, human; AHR-responsive luciferase reporter cells; activation, % at 5 µM; hit rate 2.5% among 320,000; in the data active means activation above about 47%;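 further: 0% = vehicle wells and 100% = reference agonist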
PERK inhibitor = block of dimerizer-induced PERK translation repression, primary screen, PERK inhibitor project, CHO PERK-DD cells, SEAP luminescence, HTS; inhibition, % at 5.6 µM; AID 1416, 2008; hit rate 0.17% among 220,000; CHO PERK-DD fusion, SEAP luminescence translation reporter;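 active means inhibition above the mean inhibition of all tested compounds plus 3 SD, set separately per screening campaign, cut at about 2.9% in these data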;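 further: PERK kinase domain activated by AP20187 dimerizer at 100 nM; 0% = DMSO with dimerizer and 100% = rapamycin at 8.4 µM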
Hsp70 act = Hsp70 transcriptional activators, primary screen, cell-based, HeLa, Hsp70 promoter luciferase, luminescence, 10 µM | activation, % at 10 µM | hit rate 0.04% among 200,000 | HeLa Hsp70 promoter luciferase reporter; scaled: vehicle 0, proteasome-inhibitor control 100% | AID 1203, 2008;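 active means activation above the mean across all tested compounds plus 3 SD, cutoff set per campaign, cut at about 5.5% in these data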;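 further: 100% = MG132 at 30 µM as the positive control and 0% = DMSO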
HSF1 inh = HSF1 inhibitors in luciferase reporter cells, primary screen, cell-based, NIH3T3, luminescence. activity change, negative = inhibition, % at 7.5 µM (by protocol). NIH3T3-HGL HSE-luciferase, MG132-induced, luminescence 8 h; hits give low values. hit rate 0.77% among 300,000. AID 2098, 2009;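 active means more than half of replicate wells show activity change below -50%, luminescence cut by over half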;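 further: luciferase reports HSF-1 transcriptional activity via heat shock element; 0% = median of DMSO wells and -100% = zero luminescence signal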
STAT3 act = IL-6 driven STAT3 reporter potentiators, primary screen, U3A cells, luciferase, luminescence, MLSCN library. activation (% of control), % at 5.6 µM. hit rate 0.91% among 190,000. IL-6 STAT3-luciferase reporter; 100% = signal with IL-6 EC80 alone;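 active means activation above the screen-wide mean of compound activation plus 3 SD, cut at about 130% in these data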;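 further: 0% = background luminescence of wells with medium and substrate only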
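Detection: reporter luminescence signal / Assay system: STAT1-lacking human U3A cells, STAT3 luciferase reporter / Incubation: compound pre-incubation 1 h before IL-6, then 6 h stimulation at 37 °C / Control set: IL-6-only high control / Read-out: % activation relative to IL-6 control / Probe or stimulus: Interleukin-6, 33 ng/mL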
An asterisk follows results filed as active; · = not tested or not shown.

SMILES	PolyA inh	AHR activator	PERK inhibitor	Hsp70 act	HSF1 inh	STAT3 act
c1ccc2sc(NN=C3CCCCCC3)nc2c1	-14	51*	1	0	9	40
c1cncc(-c2nc3cc4ccccc4cc3[nH]2)c1	-10	56*	0	0	13	94
COc1ccc(Br)cc1CNC(=O)CCN1C(=O)COc2ccccc21	-1	13	0	0	-67*	98
COc1cccc(S(=O)(=O)NC2CCN(C#N)C2)c1 (configuration not stated)	·	-1	·	·	·	·
CCN(CC)C(=O)COc1ccc2oc(C)c(C(=O)OC(C)C)c2c1	4	67*	-3	-1	0	101
COc1ccc(S(=O)(=O)Nc2cccc(S(=O)(=O)NC3=NCCC3)c2)cc1[N+](=O)[O-]	-1	4	·	·	-6	·
COc1cccc2c1C(=O)c1c(O)c3c(c(O)c1C2=O)C[C@@](O)(C(=O)CO)C[C@@H]3O[C@H]1C[C@H](N)[C@H](O)[C@H](C)O1	-13	-4	-1	4	-24	142*
CC(=O)Nc1nc(-c2ccccc2)nc(-c2ccccc2OC(C)=O)n1	5	75*	0	0	-42	96
Cc1cc2occ(CC(=O)Nc3nnc(C4CC4)s3)c2cc1C	·	1	1	0	·	123
OC(CN1CC=C(/C=C/c2ccc(Br)cc2)CC1)c1ccccc1 (configuration not stated)	-12	4	·	·	-7	·
C(=N\NC1=Nc2cccc3cccc1c23)/c1ccccc1	-36	28	0	0	18	144*
CC(=O)c1c(C)[nH]c(C(=O)Nc2ccc(C)cc2Br)c1C	-3	52*	·	·	23	·
CC(C)Oc1cccc(C(=O)NC(=S)Nc2cccnc2)c1	-1	7	0	0	6	101
CCn1c(/C=C/c2c[nH]c3ccccc23)nc2ccccc2c1=O	-5	19	0	0	32	99
COc1ccccc1-n1cc(-c2ccc([N+](=O)[O-])cc2)[nH]c1=S	-11	63*	0	·	6	·
Cc1nn(C)cc1C(C(=O)NC1CCCCC1)N(C(=O)Cc1cccs1)c1ccc(Cl)cc1 (configuration not stated)	17	2	1	0	6	102
COc1ccccc1Nc1nc(N)nc(CSc2ncccn2)n1	-7	8	0	0	-5	104
O=C(Nc1ccccc1)n1ccc(-c2ccc(-n3ccnc3)cc2)n1	-6	83*	1	0	2	103
COCCNC(=O)CN(Cc1ccccc1)S(=O)(=O)c1ccc2nc(C)sc2c1	-10	0	·	·	-4	·
COc1ccc(CN2CCC(=O)N([C@H](CO)CC(C)C)CC2)cc1	-1	1	·	·	1	·
COc1ccccc1CNC(=O)c1cnc2sccn2c1=O	-3	53*	·	·	-11	·
O=C(Cc1coc2cc(O)ccc12)NNC(=O)c1cccs1	·	3	·	·	·	·
O=C(CN1CCCCCC1)N/N=C/c1ccc(Cl)c(Cl)c1	15	18	0	0	3	94
O=C(NC(=S)Nc1ccc2c(c1)OCCO2)c1ccccc1F	-7	58*	1	0	23	98
N#Cc1c(SCC(=O)Nc2nncs2)sc2c(O)cc(=O)[nH]c12	1	50*	·	·	-6	·
SMILES	PolyA inh	AHR activator	PERK inhibitor	Hsp70 act	HSF1 inh	STAT3 act
COc1ccc(-n2c(SCC(=O)N3CCOCC3)nc3ccccc3c2=O)cc1	5	1	·	·	-1	·
O=C(CSc1nc2c(c(=O)n1-c1ccc(Cl)cc1)SCC2)NCC1CCCO1 (configuration not stated)	3	-8	-1	-1	-1	100
Cc1nnc(N/N=C\c2ccc(-c3ccccc3[N+](=O)[O-])o2)n1N	-23	61*	2	0	36	127
Clc1ccc(-c2nnc3sc(-c4ccc(Br)o4)nn23)cc1	·	61*	2	0	·	91
CCOC(=O)c1cnc2c(C)cc(Cl)cc2c1N1CCN(C)CC1	0	4	·	·	-6	·
CCOC(=O)c1ccc(NS(=O)(=O)c2c(N)[nH]c(=O)[nH]c2=O)cc1	-7	1	·	·	-3	·
